Shown are actives, neighbours in structure and some others; about 1% of the full set was active somewhere.
eIF2B yeast act: modulators of yeast eIF2B activity | S. cerevisiae eIF2B-epsilon R284H, GCN4-lacZ luminescence | inhibition, % at 25 µM (by protocol) | actives 0.91% (n = 27,000);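 active means mutant luminescence inhibited past about 50% while wild type luminescence and mutant growth stay under set limits, limit read from the data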
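System: Yeast eIF2B-epsilon R284H mutant carrying GCN4–beta-galactosidase fusion | Read-out basis: Percent inhibition, luminescence and growth | Compound: 25 µM single dose | Times: 16 h at 30 °C exposure | Measured by: Luminescence and A595 | Buffer or medium: YPD medium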
Yeast growth tox: Inhibits yeast growth, turbidity readout | S. cerevisiae wild-type growth, A595 turbidity, 16 h | growth inhibition, % at 25 µM (by protocol) | actives 0.3% (n = 30,000);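 active means mutant and wild-type yeast strains alike exhibit over 30% growth inhibition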;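 further: 0% = untreated cell controls and 100% = YPD media blanks without cells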
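System – wild-type and eIF2Bepsilon-R284H mutant S. cerevisiae, screened separately · Measured by – absorbance at 595 nm (turbidity) · Timing – 16 h compound exposure during growth at 30 °C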
* = called active by the depositor; ? = inconclusive; nt = no result shown; ! = not confirmed by another sample.

SMILES	eIF2B yeast act	Yeast growth tox
CCC(CC)COC(=O)C(C#N)c1nc2ccccc2nc1N1CCOCC1 (centres undefined)	14	12
CC(NC(=O)CSc1nc2ccccc2c(=O)n1CCCO)c1ccccc1 (centres undefined)	53*	8
Cc1c(Cl)cccc1NC(=O)COc1ccc(S(=O)(=O)N2CCOCC2)cc1	nt	-23
COc1ccc(N/N=C(/N=Nc2nc(C)cc(=O)[nH]2)c2ccccc2)cc1	13	-27
CCn1cc(C(=O)NCc2ccc3c(c2)OCO3)c(=O)c2cc(F)c(N3CCN(C(=O)c4ccco4)CC3)cc21	-11	9
Cc1ccc(-c2cc(NC(=O)CCl)n(-c3ccccc3)n2)cc1	31	?
Cc1ccc(NCc2nnc3n2CCCCC3)cc1	-26	-21
C=CCOC(=O)C1=C(C)NC(SC)=C(C#N)C1c1cccs1 (centres undefined)	10	9
COC(=O)c1cc2c(=O)n3ccccc3nc2n(C)c1=N	0	32*
Nc1ccc2nc(-c3ccccc3)sc2c1	72*	20
COc1cc(S(=O)(=O)N(Cc2cccnc2)Cc2ccco2)ccc1-n1cnnn1	53*	5
Cc1csc(NC(=O)c2cccn2C)n1	51*	-4
CCOC(=O)Cc1csc(NC(=O)CCc2ccc(S(=O)(=O)N3CCOCC3)cc2)n1	57*	4
C=CCNc1nc(-c2cccc(OC)c2O)nc2ccccc12	57*	-19
Cc1ccc(NC(=O)NC2CCCN2S(=O)(=O)c2ccc(Cl)cc2)cc1 (centres undefined)	16	27
Cn1nnnc1SCC(=O)N1CCc2ccccc2C1	11	14
CCC(=O)N1CCN(c2ccccc2NC(=O)c2ccc(OC)c(Cl)c2)CC1	16	42
Cc1cc(N2CCC(C)CC2)n2nc(C)c(-c3ccccc3)c2n1	12	10
O=C(Nc1cc(Cl)ccc1O)C1CCCO1 (centres undefined)	17	nt
O=C(c1ccc(Cl)cc1)N1CCN(c2ccc(F)cc2)CC1	42	59*
Cc1cc2ncc(C(=O)Nc3ccccc3)c(C)n2n1	52*	4
O=C(Nc1ccc(Cl)c(Cl)c1)C1CC(=O)N(c2ccc(Br)cc2)C1 (centres undefined)	61	79*
COC(=O)CSc1nnc(CNC(=O)Cc2ccccc2)n1C	31	10
COc1cccc(-c2nc(N3CCCCC3C)c3ccccc3n2)c1O (centres undefined)	56*	-7
Cc1noc(C)c1COc1ccc(C(=O)NCc2ccccn2)cc1	18	17
SMILES	eIF2B yeast act	Yeast growth tox
CSc1ccccc1C(=O)NCC1CCCO1 (centres undefined)	nt	13
C=CCn1c(CSc2nc3ccccc3s2)nnc1SCC(=O)NCc1ccccc1	12	-1
[N-]=[N+]=CC(=O)c1ccnc(C(=O)C=[N+]=[N-])c1	21	8
COc1cc2ccccc2cc1C(=O)Nc1cccnc1	18	2
Cn1c(Cl)cnc1C(O)c1ccccc1 (centres undefined)	27	-16
CCCC(C(=O)c1ccccc1)n1cncn1 (centres undefined)	6	2
Cc1ccnc2nc(C(=O)Nc3ccc(N4CCOCC4)cc3)nn12	53*	24
CCN1CCN(C(c2ccc(OC)cc2)C(O)C(=O)c2c[nH]c3ccccc23)CC1 (centres undefined)	nt	21
CN1CCN(CCC(=O)Nc2ccc3c(c2)OCO3)CC1	56*	7
Cc1ccc(-c2cc(-c3ccccc3Cl)[nH]n2)c(O)c1	30	64*
O=C(CC1C(=O)N(c2ccccc2)C(=O)N1C1CCCCC1)Nc1ccccc1 (centres undefined)	nt	16
O=c1[nH]nc(Cc2ccc3ccccc3n2)c2ccccc12	28	22
Oc1c(CN2CCOCC2)cc(-c2ccccc2)cc1CN1CCOCC1	6	39
C=CCOC(=O)CN1C(=O)c2ccccc2C1=O	22	10
CCCOc1ccc(N2C(=O)CC(SC(=NCC)Nc3cccc(F)c3)C2=O)cc1 (centres undefined)	53*	-44
OC(Cn1cncn1)(c1ccccc1)c1ccccc1	nt	86*
Cn1ncc(C#N)c1/N=C/N1CCCC1	nt	-3
CCN(CC)S(=O)(=O)c1ccc2oc(C(=O)NCc3ccc(C)cc3)c(C)c2c1	14	10
COc1ccc(C2=NOC(CN3C(=O)c4ccccc4S3(=O)=O)C2)cc1 (centres undefined)	43	nt
COc1ccc(Cn2c(CCC(=O)Nc3ccc(C)c(C)c3)nc3cccnc32)cc1	nt	8
C/C(=C\c1ccccc1)C(=O)Nc1cc(C)on1	13	17
CC(C)C1Oc2ccccc2N(CC(=O)N(Cc2ccccn2)CC2CCCO2)C1=O (centres undefined)	59*	-2
CC(C)Cn1c(=O)c2c(nc3n2CCCN3CCc2ccccc2)n(C)c1=O	14	1
Oc1cc(Cc2ccccc2)cnc1CN1CCCCC1	56*	-15
COc1ccc(N(CC(=O)NC2CCCCCC2)S(=O)(=O)c2c(C)nn(C)c2C)cc1	14	-30
SMILES	eIF2B yeast act	Yeast growth tox
C=CCn1c(SCC(=O)Nc2sccc2C(N)=O)nc2ccccc2c1=O	19	-12
CCCCC(=O)Nc1ccc(N2CCN(S(C)(=O)=O)CC2)cc1	62*	3
COCC(=O)Nc1cc(OC)c(Cl)cc1OC	55*	-5
Cc1ccc(NC(=O)CSC2=C(C#N)C(c3ccco3)C3=C(CCCC3=O)N2)cc1 (centres undefined)	-7	6
O=S(=O)(NCCc1ccccc1F)c1cccc(S(=O)(=O)N2CCOCC2)c1	-24	-6
CN1C(=O)NC(c2ccccc2)C2=C1CN(CCc1ccccc1)C2=O (centres undefined)	-25	21
Brc1ccc(CN2CCSCC2)cc1	11	9
COC(=O)c1ccc(C(=O)OC)c(NC(=O)CSc2cccc[n+]2[O-])c1	nt	7
CCCCN(C(=O)Cn1nnc2ccccc21)C(C(=O)NCCOC)c1ccccc1 (centres undefined)	57*	7
COc1ccc(N2C(=O)CC(Sc3nc(C)cc(C)c3C#N)C2=O)cc1 (centres undefined)	-17	nt
O=C(O)c1ccc(Cn2cc(Cl)cn2)cc1	19	11
COc1ccc(/C=N/NC(=O)Nc2nonc2N)cc1	-19	nt
Cc1cc2c(cc1C)CSC(c1ccc3ccccc3c1O)SC2	nt	-36
O=C(Nc1nc(-c2ccc(S(=O)(=O)N3CCCCCC3)cc2)cs1)c1cccs1	60*	-5
Cc1nn(-c2ccc(F)cc2)c(Cl)c1/C=C(\CC(=O)O)c1nc2ccccc2s1	-17	8
O=C(c1ccccc1CCc1ccccc1)N1CCN(c2ccccn2)CC1	24	3
O=C(CNS(=O)(=O)c1ccccc1)NCc1ccccn1	-29	-13
CC(=O)Nc1ccc(S(=O)(=O)NC2(C(F)(F)F)NC(=O)N(C3CCCCC3)C2=O)cc1 (centres undefined)	13	22
Cc1ccc(SCc2cc(=O)[nH]c(N3CCN(Cc4ccc5c(c4)OCO5)CC3)n2)cc1	60*	-17

Bioassay records from PubChem BioAssay.
